Results on two compounds are retold here after ChEMBL document CHEMBL3045743, “Synthesis and herbicidal activity of isoindoline-1,3-dione substituted benzoxazinone derivatives containing a carboxylic ester group” (J Agric Food Chem, 2009).

Data set [1] has as its system Setaria viridis. As to the kind of experiment: Pre-emergence herbicidal activity against Setaria viridis (green foxtail) assessed as growth inhibition at 75 g.a.i./ha applied 24 hr after seeds were sown measured after 15 days. To be noted: read-out: GI. It counts as functional. A digest of the protocol: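 Preliminary pre-emergence screen at a single rate of 75 g a.i./ha. Stock diluted with water and sprayed on greenhouse pots 24 h after seeds were sown 5 mm deep in clay soil (pH 6.5, 1.7% organic matter); grown at 22-25 °C. Untreated and DMF solvent controls included; triplicate. Visual % growth inhibition vs untreated after 15 days, averaged and banded (>80% top band).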

The test system of data set [2] is Brassica rapa subsp. oleifera. In words: Phytotoxicity against Brassica rapa subsp. oleifera assessed as growth inhibition at 7.5 to 60 g.a.i/ha post-emergent application measured after 15 days by greenhouse crop selectivity assay. Type of data set: organism-based. To be noted: in vivo, other, 360 h. A digest of the protocol: (§1)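 Postemergence crop selectivity test on pot-grown plants in a greenhouse, in clay soil (pH 6.5, 1.7% organic matter, CEC 12.9 cmol/kg). Stock was diluted with water and sprayed at 60, 30, 15 or 7.5 g a.i./ha, in triplicate. Growth inhibition was rated visually against untreated controls after 15 days and given as the triplicate mean percentage.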

In a further data set the test system is Glycine max. As to the kind of experiment: Phytotoxicity against Glycine max (soybean) assessed as growth inhibition at 7.5 to 60 g.a.i/ha post-emergent application measured after 15 days by greenhouse crop selectivity assay. It counts as organism-based. To be noted: in vivo, other, 360 h. An outline of the steps:
as §1

A short description of data set [3]: Phytotoxicity against Oryza sativa (rice) assessed as growth inhibition at 150 g.a.i/ha pre-emergent application measured after 15 days by greenhouse crop selectivity assay. Type of data set: organism-based, L. To be noted: in vivo, read-out: GI. A digest of the protocol:
(§2)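 Pre-emergence greenhouse crop selectivity test on pot-grown plants in clay soil (pH 6.5, 1.7% organic matter, 37.5% clay, CEC 12.9 cmol/kg). Stock solutions were diluted with water and applied at 300, 150, 75 or 37.5 g a.i./ha, in triplicate. After 15 days, phytotoxicity was scored visually against untreated controls as % crop growth inhibition, averaged over the triplicates.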

The subject of data set [4] is Zea mays. In words: Phytotoxicity against Zea mays (maize) assessed as growth inhibition at 150 g.a.i/ha pre-emergent application measured after 15 days by greenhouse crop selectivity assay. It counts as organism-based. To be noted: in vivo, other, 360 h. A digest of the protocol: as §2
Data set [5] deals with Zea mays. As to the kind of experiment: Phytotoxicity against Zea mays (maize) assessed as growth inhibition at 75 g.a.i/ha pre-emergent application measured after 15 days by greenhouse crop selectivity assay. It counts as organism-based. To be noted: in vivo, other, 360 h. An outline of the steps: as §2
In data set [6] the test system is Gossypium. In words: Phytotoxicity against Gossypium (cotton) assessed as growth inhibition at 150 g.a.i/ha pre-emergent application measured after 15 days by greenhouse crop selectivity assay. To be noted: in vivo, other, 360 h. It counts as organism-based. A digest of the protocol:
as §2

Data set [7] relates to Gossypium. In words: Phytotoxicity against Gossypium (cotton) assessed as growth inhibition at 75 g.a.i/ha pre-emergent application measured after 15 days by greenhouse crop selectivity assay. Type of data set: organism-based. To be noted: in vivo, other, 360 h. A digest of the protocol: as §2
The next data set relates to Arachis hypogaea. As to the kind of experiment: Phytotoxicity against Arachis hypogaea (peanut) assessed as growth inhibition at 150 g.a.i/ha pre-emergent application measured after 15 days by greenhouse crop selectivity assay. To be noted: in vivo, other, 360 h. It counts as organism-based. An outline of the steps: as §2
Data set [8] deals with Setaria viridis. As to the kind of experiment: Post-emergence herbicidal activity against Setaria viridis (green foxtail) assessed as growth inhibition at 7.5 g.a.i./ha applied at one-leaf stage measured after 15 days. Type of data set: functional. To be noted: 360 h, read-out: GI. An outline of the steps:
(§3)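 Pot-grown weeds sown 5 mm deep in greenhouse clay soil (pH 6.5, 1.7% organic matter, CEC 12.9 cmol/kg) at 22-25 °C. Stock diluted with water and sprayed post-emergence: dicots at 2-leaf stage, monocots at 1-leaf stage. Untreated and DMF solvent controls were included. % growth inhibition was scored visually versus untreated controls after 15 days. Triplicates averaged.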

Data set [9] has as its system Echinochloa crus-galli. As to the kind of experiment: Post-emergence herbicidal activity against Echinochloa crus-galli (barnyard grass) assessed as growth inhibition at 7.5 g.a.i./ha applied at one-leaf stage measured after 15 days. It counts as functional. To be noted: 360 h, read-out: GI. A digest of the protocol:
as §3

In data set [10] the test system is Digitaria sanguinalis. As to the kind of experiment: Post-emergence herbicidal activity against Digitaria sanguinalis (hairy crabgrass) assessed as growth inhibition at 7.5 g.a.i./ha applied at one-leaf stage measured after 15 days. Type of data set: functional. To be noted: 360 h, read-out: GI. An outline of the steps: as §3
Data set [11] relates to Setaria viridis. As to the kind of experiment: Pre-emergence herbicidal activity against Setaria viridis (green foxtail) assessed as growth inhibition at 7.5 g.a.i./ha applied 24 hr after seeds were sown measured after 15 days. It counts as functional. To be noted: read-out: GI. An outline of the steps: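 Secondary pre-emergence test run at 7.5, 15 and 37.5 g a.i./ha on pot-grown weeds in a greenhouse at 22-25 °C. Seeds sown 5 mm deep in clay soil (pH 6.5, 1.7% organic matter, CEC 12.9 cmol/kg). Stock diluted with water and applied 24 h after sowing. Done in triplicate; visual % growth inhibition vs untreated after 15 days, averaged.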

The test system of data set [12] is Chenopodium album. As to the kind of experiment: Pre-emergence herbicidal activity against Chenopodium album assessed as growth inhibition at 7.5 g.a.i./ha applied 24 hr after seeds were sown measured after 15 days. It counts as functional. To be noted: read-out: GI. An outline of the steps: (§4)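 Weeds sown 5 mm deep in pots of greenhouse clay soil (pH 6.5, 37.5% clay, CEC 12.9 cmol/kg) and grown at 22-25 °C. Water-diluted formulation was applied pre-emergence 24 h after sowing. Untreated and DMF solvent controls were included. Growth inhibition was visually rated in % against untreated controls after 15 days, as the mean of triplicates.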

Data set [13] concerns Setaria viridis. As to the kind of experiment: Pre-emergence herbicidal activity against Setaria viridis (green foxtail) assessed as growth inhibition at 37.5 g.a.i./ha applied 24 hr after seeds were sown measured after 15 days. To be noted: read-out: GI. It counts as functional. A digest of the protocol:
as §4

Data set [14] deals with Chenopodium album. In words: Pre-emergence herbicidal activity against Chenopodium album assessed as growth inhibition at 37.5 g.a.i./ha applied 24 hr after seeds were sown measured after 15 days. Type of data set: functional. To be noted: read-out: GI. An outline of the steps: as §4
Data set [15] concerns Echinochloa crus-galli. As to the kind of experiment: Post-emergence herbicidal activity against Echinochloa crus-galli (barnyard grass) assessed as growth inhibition at 15 g.a.i./ha applied at one-leaf stage measured after 15 days. To be noted: 360 h, read-out: GI. Type of data set: functional. An outline of the steps: as §3
The test system of the next data set is Amaranthus spinosus. In words: Post-emergence herbicidal activity against Amaranthus spinosus assessed as growth inhibition at 15 g.a.i./ha applied at two-leaf stage measured after 15 days. Type of data set: functional. To be noted: 360 h, read-out: GI. A digest of the protocol:
as §3

Data set [16] relates to Chenopodium album. As to the kind of experiment: Post-emergence herbicidal activity against Chenopodium album assessed as growth inhibition at 15 g.a.i./ha applied at two-leaf stage measured after 15 days. It counts as functional. To be noted: 360 h, read-out: GI. A digest of the protocol:
as §3

A further data set has as its system Abutilon theophrasti. As to the kind of experiment: Post-emergence herbicidal activity against Abutilon theophrasti (velvetleaf) assessed as growth inhibition at 15 g.a.i./ha applied at two-leaf stage measured after 15 days. It counts as functional. To be noted: 360 h, read-out: GI. An outline of the steps: as §3
The test system of data set [17] is Setaria viridis. In words: Pre-emergence herbicidal activity against Setaria viridis (green foxtail) assessed as growth inhibition at 15 g.a.i./ha applied 24 hr after seeds were sown measured after 15 days. It counts as functional. To be noted: read-out: GI. A digest of the protocol:
as §4

Data set [18] has as its system Digitaria sanguinalis. In words: Pre-emergence herbicidal activity against Digitaria sanguinalis (hairy crabgrass) assessed as growth inhibition at 15 g.a.i./ha applied 24 hr after seeds were sown measured after 15 days. It counts as functional. To be noted: read-out: GI. A digest of the protocol:
as §4

Data set [19] deals with Digitaria sanguinalis. In words: Post-emergence herbicidal activity against Digitaria sanguinalis (hairy crabgrass) assessed as growth inhibition at 75 g.a.i./ha applied at one-leaf stage measured after 15 days. To be noted: 360 h, read-out: GI. Type of data set: functional. A digest of the protocol:
as §3

For data set [20], the system named is Brassica rapa subsp. oleifera. As to the kind of experiment: Phytotoxicity against Brassica rapa subsp. oleifera assessed as growth inhibition at 37.5 g.a.i/ha pre-emergent application measured after 15 days by greenhouse crop selectivity assay. It counts as functional. To be noted: pre-emergence, 360 h, read-out: GI. An outline of the steps: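 Pot-grown crop in greenhouse clay soil (pH 6.5, 1.7% organic matter, 37.5% clay, CEC 12.9 cmol/kg). Stock diluted with water and applied pre-emergence at 300, 150, 75 or 37.5 g a.i./ha. Cultivated 15 days, then phytotoxicity scored visually as % growth inhibition versus untreated controls. Triplicate treatments, averaged.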

Data set [21] is described as follows: Phytotoxicity against Oryza sativa (rice) assessed as growth inhibition at 300 g.a.i/ha pre-emergent application measured after 15 days by greenhouse crop selectivity assay. It counts as organism-based, L. To be noted: in vivo, read-out: GI. An outline of the steps: as §2

Each structure is given as a SMILES string.

Turning to `COC(=O)C(C)N1C(=O)C(C)Oc2cc(F)c(N3C(=O)C4=C(CCCC4)C3=O)cc21` (stereo not drawn), the inhibition of growth at 75 g/ha in the data set with Setaria viridis [1] and with Digitaria sanguinalis [19] was more than 80% in each case. The Activity result (in [2]; with Glycine max) was “Toxic” throughout. The inhibition at 360 h in data set [3] and in data set [21] was more than 10% each time. For the same compound, the “growth inhibition (GI)” value in the data set on Zea mays [4], in the data set on Zea mays [5], with Gossypium [6], with Gossypium [7] and in the data set on Arachis hypogaea was “Not Active” in each case. The inhibition of growth at 7.5 g/ha is 10% in the data set with Setaria viridis [8]; 10% in the data set with Echinochloa crus-galli [9]; 10% in the data set on Digitaria sanguinalis [10]; 0% with Setaria viridis [11]; 100% in the data set on Chenopodium album [12]. The inhibition of growth at 37.5 g/ha is 80% in the data set with Setaria viridis [13], 100% in the data set on Chenopodium album [14] and more than 10% in data set [20]. In addition, the inhibition of growth at 15 g/ha in the data set on Echinochloa crus-galli [15] turned out to be 30%; with Amaranthus spinosus, 100%; in the data set with Chenopodium album [16], 100%; with Abutilon theophrasti it was 100%; in the data set with Setaria viridis [17], 10%; in the data set with Digitaria sanguinalis [18], 10%.
For the compound `C#CCN1C(=O)COc2cc(F)c(N3C(=O)C4=C(CCCC4)C3=O)cc21` [FLUMIOXAZIN], the inhibition of growth at 75 g/ha in the data set with Setaria viridis [1] and in the data set with Digitaria sanguinalis [19] was more than 80% each time. The Activity entry (in [2]; in the data set on Glycine max) was “Toxic” throughout. The inhibition at 360 h in data set [3] and in [21] was more than 10% each time. The “growth inhibition (GI)” value in the data set on Gossypium [6], in the data set on Gossypium [7] and with Arachis hypogaea was “Not Active” throughout. The inhibition of growth at 7.5 g/ha in the data set on Setaria viridis [8] was 80%; with Echinochloa crus-galli [9], 50%; in the data set on Digitaria sanguinalis [10], 80%; with Setaria viridis [11], 0%; in the data set on Chenopodium album [12], 100%. Also, the inhibition of growth at 37.5 g/ha in the data set on Setaria viridis [13] was 80%; with Chenopodium album [14], 100%; in data set [20], more than 10%. For the same compound, the inhibition of growth at 15 g/ha in the data set with Echinochloa crus-galli [15] is 70%; in the data set on Amaranthus spinosus, 100%; in the data set on Chenopodium album [16], 100%; in the data set with Abutilon theophrasti, 100%; in the data set with Setaria viridis [17] it was 50%; in the data set on Digitaria sanguinalis [18], 50%.
